According to ChEMBL document CHEMBL4038303, “Simultaneous Drug Targeting of the Promoter MYC G-Quadruplex and BCL2 i-Motif in Diffuse Large B-Cell Lymphoma Delays Tumor Growth” (J Med Chem, 2017):
Calls of active or inactive are those of the source. The calls are words filed in the database; no cut-off is given here.

What was measured:
HT = assay: Down regulation of BLC2 mRNA level in human HT cells up to 3 uM after 24 hrs by qPCR method; assay type: functional, cell-based
Procedure, shortened: (§1)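 DLBCL lines grown in RPMI with 10% FBS (SUDHL4 15% FBS) and penicillin/streptomycin. Cells exposed for 24 h to rising concentrations up to 3 μM; DMSO as vehicle control. Total RNA isolated, target mRNA measured by TaqMan real-time qPCR, normalized to TBP and expressed relative to untreated cells; triplicate experiments, two-tailed t test.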

Homo sapiens [1] = organism: Homo sapiens; assay: Binding affinity to c-myc G-quadruplex DNA in human HT cells assessed as downregulation of MYC protein levels up to 3 uM after 24 hrs by Western blot analysis; assay type: cell-based
Procedure, shortened: (§2)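 Cell lines treated 24 h with compound up to 3 μM, with untreated and DMSO-treated controls. Lysates (20 μg total protein) probed by Western blot for BCL2 or MYC with antibodies at 1:1000; actin as loading control. Blots representative of triplicate experiments.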

Homo sapiens [2] = organism: Homo sapiens; assay: Binding affinity to c-myc G-quadruplex DNA in MYC translocation-positive and BCL2 amplification-positive human U2932 cells assessed as downregulation of MYC mRNA levels up to 3 uM after 24 hrs by qPCR method relative to control; procedure, shortened: as §1
Homo sapiens [3] = organism: Homo sapiens; assay: Binding affinity to c-myc G-quadruplex DNA in BCL2 translocation-positive human SUDHL4 cells assessed as downregulation of MYC mRNA levels up to 3 uM after 24 hrs by qPCR method relative to control; procedure, shortened: as §1
Homo sapiens [4] = organism: Homo sapiens; assay: Binding affinity to BLC2 i-motif promoter DNA in BCL2 translocation-positive human SUDHL4 cells assessed as downregulation of Bcl2 mRNA levels at 1 to 3 uM after 24 hrs by qPCR method; procedure, shortened: as §1
Homo sapiens [5] = organism: Homo sapiens; assay: Binding affinity to BLC2 i-motif promoter DNA in BCL2 and MYC translocation-positive human VAL cells assessed as downregulation of Bcl2 mRNA levels at 1 to 3 uM after 24 hrs by qPCR method relative to control; procedure, shortened: as §1
Homo sapiens [6] = organism: Homo sapiens; assay: Binding affinity to BLC2 i-motif promoter DNA in MYC translocation-positive and BCL2 amplification-positive human U2932 cells assessed as downregulation of Bcl2 mRNA levels at 1 to 3 uM after 24 hrs by qPCR method relative to control; procedure, shortened: as §1
Homo sapiens [7] = organism: Homo sapiens; assay: Binding affinity to BLC2 i-motif promoter DNA in human U2932 MYC translocation-positive and BCL2 amplification-positive cells assessed as downregulation of BCL2 protein levels at 1 to 3 uM after 24 hrs by Western blot analysis; procedure, shortened: as §2
Homo sapiens [8] = organism: Homo sapiens; assay: Binding affinity to BLC2 i-motif promoter DNA in human VAL BCL2 and MYC translocation-positive cells assessed as downregulation of BCL2 protein levels at 1 to 3 uM after 24 hrs by Western blot analysis; procedure, shortened: as §2
Homo sapiens [9] = organism: Homo sapiens; assay: Binding affinity to BLC2 i-motif promoter DNA in human SUDHL4 BCL2 translocation-positive cells assessed as downregulation of BCL2 protein levels at 1 to 3 uM after 24 hrs by Western blot analysis; procedure, shortened: as §2
Homo sapiens [10] = organism: Homo sapiens; assay: Stabilization of BCL2 i-motif promoter DNA in BCL2 and MYC translocation-positive human VAL cells assessed as potentiation of CPA-induced cytotoxicity by measuring fold reduction in CPA IC50 at 2 to 3 uM after 96 hrs by MTS assay
Procedure, shortened: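 MTS viability assay. 100 000 cells incubated 96 h with increasing CPA alone or with ligand (1−3 μM). Viability expressed relative to untreated cells. CPA IC50 fitted by Boltzmann sigmoidal equation with variable slope, and fold change in IC50 taken from the fitted values.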

Homo sapiens [11] = organism: Homo sapiens; assay: Stabilization of BCL2 i-motif promoter DNA in MYC translocation-positive and BCL2 amplification-positive human U2932 cells assessed as potentiation of CPA-induced apoptosis by measuring increase in caspase-3 activity at 3 uM after 24 hrs in presence of NSC-338258 by AFC based fluorescence assay (reference value: 30%)
Homo sapiens [12] = organism: Homo sapiens; assay: Stabilization of BCL2 i-motif promoter DNA in BCL2 and MYC translocation-positive human VAL cells assessed as potentiation of CPA-induced apoptosis by measuring increase in caspase-3 activity at 3 uM after 24 hrs in presence of NSC-338258 by AFC based fluorescence assay (reference value: 30%)
Homo sapiens [13] = organism: Homo sapiens; assay: Stabilization of BCL2 i-motif promoter DNA in BCL2 translocation-positive human SUDHL4 cells assessed as potentiation of CPA-induced apoptosis by measuring increase in caspase-3 activity at 3 uM after 24 hrs in presence of NSC-338258 by AFC based fluorescence assay (reference value: 30%)
U2932 [14] = assay: Potentiation of CPA-induced antitumor activity against human U2932 cells xenografted in SCID mouse assessed as tumor growth inhibition at 10 mg/kg, ip for 5 days cotreated with 7.5 mg/kg NSC-338258 measured on day 9 post first treatment (reference value: 50%); assay type: functional
Procedure, shortened: (§3)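 U2932 DLBCL cells (10 × 10^6 in 100 μL sterile saline, viability >91%) injected subcutaneously into left flank of SCID mice (6−8 weeks, immunoglobulin ≤20 μg/mL). Mice pair-matched by tumor volume. Drugs given ip daily for 5 days, CPA 30 mg/kg; controls received all diluents. Tumor volume = a2 × b/2 (a smallest, b largest diameter); n = 5−8; Grubbs' test for outliers.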

U2932 [15] = assay: Potentiation of CPA-induced antitumor activity against human U2932 cells xenografted in SCID mouse assessed as tumor growth inhibition at 10 mg/kg, ip for 5 days cotreated with 7.5 mg/kg NSC-338258 measured on day 12 post first treatment (reference value: 67%); assay type: functional; procedure, shortened: as §3
U2932 [16] = assay: Potentiation of CPA-induced antitumor activity against human U2932 cells xenografted in SCID mouse assessed as tumor growth inhibition at 10 mg/kg, ip for 5 days cotreated with 7.5 mg/kg NSC-338258 measured on day 15 post first treatment (reference value: 44%); assay type: functional; procedure, shortened: as §3
Mus musculus [17] = assay: Reduction in Myc mRNA level in tumor of SCID mouse xenografted with human U2932 cells at 10 mg/kg, ip administered for 5 consecutive days cotreated with CPA and NSC-338258 by qPCR method; assay type: functional, organism-based
Procedure, shortened: (§4)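 Tumors from U2932 xenograft SCID mice given ip treatment daily for 5 days were harvested. Total RNA was taken from the same tumor preparations used for protein lysates, and MYC or BCL2 mRNA was quantified by TaqMan qPCR normalized to TBP. Comparisons were made with diluent-treated mice or CPA-only mice.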

Mus musculus [18] = assay: Reduction in Bcl2 mRNA level in tumor of SCID mouse xenografted with human U2932 cells at 10 mg/kg, ip administered for 5 consecutive days cotreated with CPA and NSC-338258 by qPCR method; assay type: functional, organism-based; procedure, shortened: as §4
U2932 [19] = assay: Potentiation of CPA-induced antitumor activity against human U2932 cells xenografted in SCID mouse assessed as reduction in tumor burden AUC at 10 mg/kg, ip for 5 days cotreated with 5 to 7.5 mg/kg NSC-338258 measured on day 9 to 15 post first treatment; assay type: functional, organism-based; procedure, shortened: as §3
Mus musculus [20] = assay: Toxicity in scid mouse xenografted with human U2932 cells assessed as change in body weight at 10 mg/kg, ip administered for 5 consecutive days in presence of CPA and NSC-338258; assay type: organism-based; conditions: in vivo
Procedure, shortened: (§5)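 SCID mice (6−8 weeks, female or male, serum immunoglobulin ≤20 μg/mL by ELISA) implanted subcutaneously in left flank with 10 × 10^6 U2932 cells in 100 μL saline; pair-matched by tumor volume; dosed ip daily for 5 days; controls received all compound diluents; tumor volume a2 × b/2; outliers by Grubbs' test; two-tailed t test with Šidák–Bonferroni correction.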

Mus musculus [21] = assay: Toxicity in scid mouse xenografted with human U2932 cells assessed as change in body weight at 10 mg/kg, ip administered for 5 consecutive days in presence of CPA; assay type: organism-based; conditions: in vivo; procedure, shortened: as §5
U2932 [22] = assay: Antitumor activity against human U2932 cells xenografted in SCID mouse assessed as reduction in tumor burden at 10 mg/kg, ip for 5 days cotreated with 5 to 7.5 mg/kg NSC-338258 measured on day 9 to 15 post first treatment

## COc1ccc2c(c1)CN([C@@H](C)[C@H]1CC[C@H]3[C@@H]4CC[C@H]5C[C@@H](O)CC[C@]5(C)[C@H]4CC[C@]13C)CO2
HT
  Activity: inactive
Homo sapiens [1]
  Activity: inactive
Homo sapiens [2]
  Activity: inactive
Homo sapiens [3]
  Activity: inactive
Homo sapiens [4]
  Activity: 11 to 37%
Homo sapiens [5]
  Activity: 11 to 37%
Homo sapiens [6]
  Activity: 11 to 37%
Homo sapiens [7]
  Activity: Active
Homo sapiens [8]
  Activity: Active
Homo sapiens [9]
  Activity: Active
Homo sapiens [10]
  fold change (FC): 1.7
Homo sapiens [11]
  Activity: 100%
Homo sapiens [12]
  Activity: 100%
Homo sapiens [13]
  Activity: 100%
U2932 [14]
  TGI: 50%
U2932 [15]
  TGI: 46%
U2932 [16]
  TGI: 37%
Mus musculus [17]
  Activity: Active
Mus musculus [18]
  Activity: Active
U2932 [19]
  Activity: Active
Mus musculus [20]
  Activity: Non-Toxic
Mus musculus [21]
  Activity: Non-Toxic
U2932 [22]
  Activity: inactive
